Laboratory results reported in ChEMBL document CHEMBL2040780, “Antiarrhythmic properties of phenylpiperazine derivatives of phenytoin with α₁-adrenoceptor affinities” (Bioorg Med Chem, 2012).
One block for each compound: values may come before it. The source made the active and inactive calls. The calls are words filed in the database; no cut-off is given here.

What was measured:
[1] = target: T1, Adrenergic receptor alpha-1 (Rattus norvegicus, UniProt P15823+P23944+P43140); experiment: Displacement of [3H]prazosin from alpha1 adrenoceptor in rat cerebral cortex after 30 mins by microbeta scintillation counting; format: tissue-based
T1 sequence (P15823 whole entry): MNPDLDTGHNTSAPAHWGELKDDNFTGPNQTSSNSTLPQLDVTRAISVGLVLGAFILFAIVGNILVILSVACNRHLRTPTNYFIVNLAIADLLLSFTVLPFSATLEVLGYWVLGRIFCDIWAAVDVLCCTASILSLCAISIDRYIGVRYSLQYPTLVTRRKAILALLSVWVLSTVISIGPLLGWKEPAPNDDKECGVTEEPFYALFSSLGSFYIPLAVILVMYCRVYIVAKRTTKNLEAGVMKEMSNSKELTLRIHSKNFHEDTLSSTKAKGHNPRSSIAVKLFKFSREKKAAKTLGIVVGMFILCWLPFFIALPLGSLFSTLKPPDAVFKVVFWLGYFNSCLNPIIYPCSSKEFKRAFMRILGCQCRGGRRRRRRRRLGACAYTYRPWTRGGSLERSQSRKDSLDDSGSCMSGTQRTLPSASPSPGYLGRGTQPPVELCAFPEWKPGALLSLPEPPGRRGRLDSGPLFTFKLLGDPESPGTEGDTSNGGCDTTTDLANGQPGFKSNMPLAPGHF
T1 sequence (P23944 whole entry): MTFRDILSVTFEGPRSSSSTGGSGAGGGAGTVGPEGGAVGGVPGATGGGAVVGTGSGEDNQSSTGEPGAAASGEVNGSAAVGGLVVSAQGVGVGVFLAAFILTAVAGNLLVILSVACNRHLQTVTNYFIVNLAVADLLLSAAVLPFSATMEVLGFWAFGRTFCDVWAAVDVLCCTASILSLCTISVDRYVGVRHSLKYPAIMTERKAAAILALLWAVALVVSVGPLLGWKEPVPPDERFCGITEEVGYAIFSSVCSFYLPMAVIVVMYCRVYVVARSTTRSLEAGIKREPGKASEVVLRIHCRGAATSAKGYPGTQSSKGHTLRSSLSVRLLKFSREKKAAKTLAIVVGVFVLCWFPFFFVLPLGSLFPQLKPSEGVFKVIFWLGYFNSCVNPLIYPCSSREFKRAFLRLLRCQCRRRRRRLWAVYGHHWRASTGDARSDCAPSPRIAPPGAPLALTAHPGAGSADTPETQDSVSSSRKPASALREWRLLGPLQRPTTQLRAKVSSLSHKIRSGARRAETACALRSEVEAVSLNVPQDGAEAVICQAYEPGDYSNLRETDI
T1 sequence (P43140 whole entry): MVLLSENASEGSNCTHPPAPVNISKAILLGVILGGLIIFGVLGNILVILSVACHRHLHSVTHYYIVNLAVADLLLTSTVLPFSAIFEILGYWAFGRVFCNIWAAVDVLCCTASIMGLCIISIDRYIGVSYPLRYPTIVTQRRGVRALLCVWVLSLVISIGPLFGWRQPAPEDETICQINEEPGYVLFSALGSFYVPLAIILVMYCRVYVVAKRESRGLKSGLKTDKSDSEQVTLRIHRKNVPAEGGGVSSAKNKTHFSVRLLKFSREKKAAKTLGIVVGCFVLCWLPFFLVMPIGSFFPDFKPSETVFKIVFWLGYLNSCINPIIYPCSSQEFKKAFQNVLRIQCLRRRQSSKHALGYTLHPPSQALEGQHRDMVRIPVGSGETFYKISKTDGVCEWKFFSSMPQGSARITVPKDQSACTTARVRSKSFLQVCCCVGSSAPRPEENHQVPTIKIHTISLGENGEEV
Summary of the method: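 Rat cerebral cortex homogenised in ice-cold 50 mM Tris-HCl (pH 7.6 at 25 °C), washed twice at 20000×g and resuspended at 10 mg wet weight/ml. Incubated with [3H]prazosin (19.5 Ci/mmol) and test compound for 30 min at 25 °C. Nonspecific binding defined with 10 µM phentolamine. GF/B filtration, scintillation counting, three-parameter logistic competition fit.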

Rattus norvegicus [2] = experiment: Antiarrhythmic activity in Wistar rat assessed as effect on heart beat at 10 mg/kg, iv after 1 min; format: functional
Summary of the method: (§1)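 Male Wistar rats (180–250 g), anaesthetised with thiopental 60 mg/kg ip. Standard lead II ECG recorded at 50 mm/s just before dosing and at 1, 5 and 15 min after. Heart rate and P–Q, Q–T and QRS intervals were read. n=6 per group, mean ± SEM, one-way ANOVA.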

Rattus norvegicus [3] = experiment: Antiarrhythmic activity in Wistar rat assessed as effect on heart beat at 10 mg/kg, iv after 5 mins; format: functional; summary of the method: as §1
Rattus norvegicus [4] = experiment: Antiarrhythmic activity in Wistar rat assessed as effect on heart beat at 10 mg/kg, iv after 15 mins; format: functional; summary of the method: as §1
Rattus norvegicus [5] = experiment: Cardiotoxicity in Wistar rat assessed as effect on P-Q interval at 10 mg/kg, iv after 1 min; format: toxicity, organism-based; parameters: dose 10 mg/kg, route intravenous; conditions: in vivo; summary of the method: as §1
Rattus norvegicus [6] = experiment: Cardiotoxicity in Wistar rat assessed as effect on P-Q interval at 10 mg/kg, iv after 5 mins; format: toxicity, organism-based; parameters: dose 10 mg/kg, route intravenous; conditions: in vivo; summary of the method: as §1
Rattus norvegicus [7] = experiment: Cardiotoxicity in Wistar rat assessed as effect on P-Q interval at 10 mg/kg, iv after 15 mins; format: toxicity, organism-based; parameters: dose 10 mg/kg, route intravenous; conditions: in vivo, 0.25 h; summary of the method: as §1
Rattus norvegicus [8] = experiment: Cardiotoxicity in Wistar rat assessed as effect on Q-T interval at 10 mg/kg, iv after 1 min; format: toxicity, organism-based; parameters: dose 10 mg/kg, route intravenous; conditions: in vivo; summary of the method: as §1
Rattus norvegicus [9] = experiment: Cardiotoxicity in Wistar rat assessed as effect on Q-T interval at 10 mg/kg, iv after 5 mins; format: toxicity, organism-based; parameters: dose 10 mg/kg, route intravenous; conditions: in vivo; summary of the method: as §1
Rattus norvegicus [10] = experiment: Cardiotoxicity in Wistar rat assessed as effect on Q-T interval at 10 mg/kg, iv after 15 mins; format: toxicity, organism-based; parameters: dose 10 mg/kg, route intravenous; conditions: in vivo, 0.25 h; summary of the method: as §1
Rattus norvegicus [11] = experiment: Cardiotoxicity in Wistar rat assessed as effect on QRS interval at 10 mg/kg, iv after 1 min; format: toxicity, organism-based; parameters: dose 10 mg/kg, route intravenous; conditions: in vivo; summary of the method: as §1
Rattus norvegicus [12] = experiment: Cardiotoxicity in Wistar rat assessed as effect on QRS interval at 10 mg/kg, iv after 5 mins; format: toxicity, organism-based; parameters: dose 10 mg/kg, route intravenous; conditions: in vivo; summary of the method: as §1
Rattus norvegicus [13] = experiment: Cardiotoxicity in Wistar rat assessed as effect on QRS interval at 10 mg/kg, iv after 15 mins; format: toxicity, organism-based; parameters: dose 10 mg/kg, route intravenous; conditions: in vivo, 0.25 h; summary of the method: as §1
Rattus norvegicus [14] = experiment: Antiarrhythmic activity in Wistar rat assessed as protection against adrenaline-induced extrasystoles at 2.5 to 10 mg/kg, iv administered 15 mins prior to adrenaline-challenge; format: functional, organism-based; conditions: Heart
Summary of the method: (§2)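 Szekeres model in male Wistar rats anaesthetised with thiopental (60 mg/kg ip). Test compound given iv in water (2.5–10 mg/kg) 15 min before adrenaline 20 µg/kg iv. Scored for extrasystoles, bigeminy and mortality; activity means no premature beats and inhibited arrhythmia versus controls.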

Rattus norvegicus [15] = experiment: Antiarrhythmic activity in Wistar rat assessed as protection against adrenaline-induced bigeminy at 2.5 to 10 mg/kg, iv administered 15 mins prior to adrenaline-challenge; format: functional, organism-based; conditions: Heart; summary of the method: as §2
Rattus norvegicus [16] = experiment: Antiarrhythmic activity in barium chloride-induced Wistar rat arrhythmia model assessed as protection against mortality at 2.5 to 10 mg/kg, iv administered 15 mins prior to barium chloride-challenge; format: functional, organism-based; conditions: Heart
Summary of the method: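 Szekeres model in male Wistar rats. Activity is gradual disappearance of arrhythmia with restored sinus rhythm; protection against disturbances and death scored. Groups of 6 animals.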

Rattus norvegicus [17] = experiment: Antiarrhythmic activity in iv dosed Wistar rat assessed as protection against adrenaline-induced arrhythmia administered 15 mins prior to adrenaline-challenge; format: functional; conditions: Heart; summary of the method: as §2
Rattus norvegicus [18] = experiment: Hypotensive activity in normotensive Wistar rat assessed as decrease in systolic blood pressure at 2.5 to 10 mg/kg, iv at 1 min; format: organism-based, Artery; parameters: dose 2.5-10 mg/kg, route intravenous; conditions: in vivo
Summary of the method: (§3)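 Right carotid artery cannulated with heparin-saline-filled tubing for blood pressure recording. After 5 min stabilisation, compound injected iv into the caudal vein (2.5–10 mg/kg, 1 ml/kg). Systolic and diastolic pressure followed for 60 min. n=6 per group, mean ± SEM, one-way ANOVA.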

Rattus norvegicus [19] = experiment: Hypotensive activity in normotensive Wistar rat assessed as decrease in diastolic blood pressure at 2.5 to 10 mg/kg, iv at 1 min; format: organism-based, Artery; parameters: dose 2.5-10 mg/kg, route intravenous; conditions: in vivo; summary of the method: as §3
Rattus norvegicus [20] = experiment: Hypotensive activity in normotensive Wistar rat assessed as decrease in systolic blood pressure at 2.5 to 10 mg/kg, iv after 1 min measured up to 60 mins; format: organism-based, Artery; parameters: dose 2.5-10 mg/kg, route intravenous; conditions: in vivo; summary of the method: as §3
Rattus norvegicus [21] = experiment: Hypotensive activity in normotensive Wistar rat assessed as decrease in diastolic blood pressure at 2.5 to 10 mg/kg, iv after 1 min measured up to 60 mins; format: organism-based, Artery; parameters: dose 2.5-10 mg/kg, route intravenous; conditions: in vivo; summary of the method: as §3

Ki [1]: 25 nM
pKi [1]: 7.6
Structure (SMILES): COC(=O)CN1C(=O)N(CCCCN2CCN(c3ccccc3OC)CC2)C(c2ccccc2)(c2ccccc2)C1=O.Cl
Activity (Rattus norvegicus [2]): 355.8 min⁻¹
Activity (Rattus norvegicus [3]): 354.3 min⁻¹
Activity (Rattus norvegicus [4]): 357.8 min⁻¹
Activity (Rattus norvegicus [5]): 62.6 ms
Activity (Rattus norvegicus [6]): 63.3 ms
Activity (Rattus norvegicus [7]): 62.8 ms
Activity (Rattus norvegicus [8]): 74.6 ms
Activity (Rattus norvegicus [9]): 73.3 ms
Activity (Rattus norvegicus [10]): 75.6 ms
Activity (Rattus norvegicus [11]): 19.6 ms
Activity (Rattus norvegicus [12]): 19.3 ms
Activity (Rattus norvegicus [13]): 19.5 ms
Activity (Rattus norvegicus [14]): Active
Activity (Rattus norvegicus [15]): Active
Activity (Rattus norvegicus [16]): Active
ED50 (Rattus norvegicus [17]): 1.8 mg/kg
Activity (Rattus norvegicus [18]): Toxic
Activity (Rattus norvegicus [19]): Toxic
Activity (Rattus norvegicus [20]): Non-toxic
Activity (Rattus norvegicus [21]): Non-toxic

Structure (SMILES): CCOC(=O)C(C)N1C(=O)N(CC(O)CN2CCN(c3ccccc3OC)CC2)C(c2ccccc2)(c2ccccc2)C1=O.Cl (racemic)
Activity (Rattus norvegicus [14]): Active
Activity (Rattus norvegicus [15]): Active
Activity (Rattus norvegicus [16]): Active
ED50 (Rattus norvegicus [17]): 0.41 mg/kg
